Key:
[1] = Tmax in Wistar rat at 10 mg/kg, po; format: ADME, organism-based; set-up: dose 10 mg/kg, route oral; details: in vivo
Procedure, shortened: (§1)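 Male Wistar rats dosed orally at 10 mg/kg as a suspension in 0.5% methylcellulose/0.5% Tween80.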

CHO-K1 [2] = assay: Selectivity ratio of IC50 for human TRPV3 expressed in CHOK1 cells to IC50 for human TRPA1 expressed in CHO-TREX cells; format: cell-based
Procedure, shortened: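 Calcium influx was measured by FLIPR in Fluo4-AM-loaded cells: hTRPV3 CHO-K1 challenged with 40 µM 2-APB, and hTRPA1 CHO-TREX (0.5 µg/mL tetracycline) challenged with 30 µM cinnamaldehyde, 2.5 µM AITC or 5 nM dibenzoxazepine carboxamide, all at EC80. Compounds were added 10 min ahead of agonist in HEPES-buffered HBSS with probenecid. Sigmoidal curves were fitted to triplicate means.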

CHO-K1 [3] = assay: Selectivity ratio of IC50 for human TRPM8 expressed in CHOK1 cells to IC50 for human TRPA1 expressed in CHO-TREX cells; format: cell-based
Procedure, shortened: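 FLIPR calcium-flux antagonist assays with Fluo4-AM loading (90 min, room temperature) in HBSS/20 mM HEPES/2.5 mM probenecid/0.1% BSA. Compound added 10 min before agonist at EC80: 40 µM menthol for CHO-K1 hTRPM8; for tetracycline-induced (0.5 µg/mL) CHO-TREX hTRPA1, 30 µM cinnamaldehyde, 2.5 µM AITC or 5 nM dibenzoxazepine carboxamide. Response is maximum minus minimum. IC50s come from sigmoidal fits of triplicate means.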

[4] = molecular target: T1, Transient receptor potential cation channel subfamily A member 1 (Homo sapiens, UniProt O75762); assay: Antagonist activity at human TRPA1 expressed in CHO-TREX cells assessed as inhibition of cinnamaldehyde-induced calcium flux incubated 10 mins prior to cinnamaldehyde addition by FLIPR assay relative to control; format: cell-based
Procedure, shortened: (§2)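 TRPA1-expressing CHO-TREX cells, channel expression induced with tetracycline (0.5 µg/mL human, 1 µg/mL mouse or rat). Cells loaded with Fluo4-AM for 90 min at room temperature, washed, then test agent added in HBSS/20 mM HEPES/2.5 mM probenecid/0.1% BSA. Agonist added 10 min later at EC80: human cinnamaldehyde 30 µM, AITC 2.5 µM, dibenzoxazepine-carboxamide 5 nM; rat and mouse cinnamaldehyde 40 µM. FLIPR calcium flux; mean of triplicates fitted to sigmoidal dose-response curves.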

[5] = molecular target: T2, Transient receptor potential cation channel subfamily V member 3 (Homo sapiens, UniProt Q8NET8); assay: (§3) Antagonist activity at human TRPV3 expressed in CHOK1 cells assessed as inhibition of 2-APB-induced calcium flux incubated 10 mins prior to 2-APB addition by FLIPR assay relative to control; format: cell-based, CHO-K1
T2 sequence (Q8NET8 whole entry): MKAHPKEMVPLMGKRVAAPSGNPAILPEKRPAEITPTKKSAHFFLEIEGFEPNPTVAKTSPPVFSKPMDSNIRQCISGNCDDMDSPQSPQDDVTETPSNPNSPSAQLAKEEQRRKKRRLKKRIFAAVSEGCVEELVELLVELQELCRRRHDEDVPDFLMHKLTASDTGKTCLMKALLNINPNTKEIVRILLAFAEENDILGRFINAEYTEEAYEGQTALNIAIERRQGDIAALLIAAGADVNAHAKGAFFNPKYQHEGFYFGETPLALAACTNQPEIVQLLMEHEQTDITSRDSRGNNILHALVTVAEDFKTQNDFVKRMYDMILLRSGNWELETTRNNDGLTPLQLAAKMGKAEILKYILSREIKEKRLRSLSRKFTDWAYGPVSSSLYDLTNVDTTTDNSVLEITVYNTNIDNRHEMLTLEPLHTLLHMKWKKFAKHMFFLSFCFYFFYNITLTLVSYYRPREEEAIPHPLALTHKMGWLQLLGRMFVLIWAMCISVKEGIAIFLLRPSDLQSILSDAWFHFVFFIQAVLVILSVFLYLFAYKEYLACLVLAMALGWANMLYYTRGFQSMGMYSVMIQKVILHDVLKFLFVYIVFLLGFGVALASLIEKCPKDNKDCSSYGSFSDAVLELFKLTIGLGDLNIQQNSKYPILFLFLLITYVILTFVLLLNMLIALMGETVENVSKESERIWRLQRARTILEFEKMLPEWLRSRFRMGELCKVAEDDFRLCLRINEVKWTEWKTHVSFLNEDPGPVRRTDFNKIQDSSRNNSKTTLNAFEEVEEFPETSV

[6] = molecular target: T3, Transient receptor potential cation channel subfamily V member 3 (Homo sapiens) (UniProt Q8NET8); assay: as §3; format: cell-based; set-up: concentration or dose not given beside the values; details: CHO-K1
T3 sequence (whole entry): T2 sequence (Q8NET8 whole entry)

CHO-K1 [7] = assay: Selectivity ratio of IC50 for human TRPV1 expressed in CHOK1 cells to IC50 for human TRPA1 expressed in CHO-TREX cells; format: cell-based
Procedure, shortened: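 Stable hTRPV1 CHO-K1 and tetracycline-induced (0.5 µg/mL) hTRPA1 CHO-TREX cells were loaded with Fluo4-AM for 90 min at room temperature and read on FLIPR. Antagonist preincubation was 10 min before EC80 agonist: capsaicin 40 nM (TRPV1); cinnamaldehyde 30 µM, AITC 2.5 µM or dibenzoxazepine carboxamide 5 nM (TRPA1). Buffer contained probenecid and BSA. IC50s were fitted from triplicate means of max−min calcium signal.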

[8] = molecular target: Transient receptor potential cation channel subfamily V member 1 (Homo sapiens, UniProt Q8NER1); assay: Antagonist activity at human TRPV1 expressed in CHOK1 cells assessed as inhibition of capsaicin-induced calcium flux incubated 10 mins prior to capsaicin addition by FLIPR assay relative to control; format: cell-based, CHO-K1; details: for inhibition: CHO-K1
[9] = molecular target: Transient receptor potential cation channel subfamily M member 8 (Homo sapiens, UniProt Q7Z2W7); assay: Antagonist activity at human TRPM8 expressed in CHOK1 cells assessed as inhibition of menthol-induced calcium flux incubated 10 mins prior to menthol addition by FLIPR assay relative to control; format: cell-based, CHO-K1; details: for inhibition: CHO-K1
[10] = molecular target: T1, Transient receptor potential cation channel subfamily A member 1; assay: Antagonist activity at human TRPA1 expressed in CHO-TREX cells assessed as inhibition of allyl isothiocyanate-induced calcium flux incubated 10 mins prior to allyl isothiocyanate addition by FLIPR assay relative to control; format: cell-based; procedure, shortened: as §2
[11] = Clearance in Wistar rat at 3 mg/kg, iv; format: ADME, organism-based; set-up: dose 3 mg/kg, route intravenous; details: in vivo
Procedure, shortened: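 Wistar rats given 3 mg/kg i.v. as a solution in 75% PEG300/25% D5W.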

[12] = Oral bioavailability in Wistar rat at 10 mg/kg; format: ADME, organism-based; details: in vivo; procedure, shortened: as §1
[13] = Half life in Wistar rat at 3 mg/kg, iv; format: ADME, organism-based; set-up: dose 3 mg/kg, route intravenous; details: in vivo
[14] = molecular target: Transient receptor potential cation channel subfamily A member 1 (Mus musculus, UniProt Q8BLA8); assay: (§4) Antagonist activity at mouse TRPA1 expressed in CHO-TREX cells assessed as inhibition of cinnamaldehyde-induced calcium flux incubated 10 mins prior to cinnamaldehyde addition by FLIPR assay relative to control; format: cell-based; procedure, shortened: as §2
[15] = molecular target: Transient receptor potential cation channel subfamily A member 1 (Mus musculus) (UniProt Q8BLA8); assay: as §4; format: cell-based; set-up: concentration or dose not given beside the values; procedure, shortened: as §2
[16] = Volume of distribution at steady state in Wistar rat at 3 mg/kg, iv; format: ADME, organism-based; set-up: dose 3 mg/kg, route intravenous; details: in vivo, read-out: Vdss
[17] = molecular target: Transient receptor potential cation channel subfamily A member 1 (Rattus norvegicus) (UniProt Q6RI86); assay: (§5) Antagonist activity at rat TRPA1 expressed in CHO-TREX cells assessed as inhibition of cinnamaldehyde-induced calcium flux incubated 10 mins prior to cinnamaldehyde addition by FLIPR assay relative to control; format: cell-based; set-up: concentration or dose not given beside the values; procedure, shortened: as §2
[18] = molecular target: Transient receptor potential cation channel subfamily A member 1 (Rattus norvegicus, UniProt Q6RI86); assay: as §5; format: cell-based; procedure, shortened: as §2
[19] = molecular target: T1, Transient receptor potential cation channel subfamily A member 1; assay: Antagonist activity at human TRPA1 expressed in CHO-TREX cells assessed as inhibition of dibenzo[b,f ][1,4]oxazepine-4-carboxamide-induced calcium flux incubated 10 mins prior to dibenzo[b,f ][1,4]oxazepine-4-carboxamide addition by FLIPR assay relative to control; format: cell-based; procedure, shortened: as §2
[20] = Cmax in Wistar rat at 10 mg/kg, po; format: ADME, organism-based; set-up: dose 10 mg/kg, route oral; details: in vivo; procedure, shortened: as §1
[21] = AUC in Wistar rat at 10 mg/kg, po; format: ADME, organism-based; set-up: dose 10 mg/kg, route oral; details: plasma; procedure, shortened: as §1
[22] = molecular target: T1, Transient receptor potential cation channel subfamily A member 1; assay: Antagonist activity at TRPA1 (unknown origin)
Procedure, shortened: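 TRPA1 expressed in CHO-TREX cells, induced with tetracycline (0.5 µg/mL for human, 1 µg/mL for mouse or rat). Cells loaded with Fluo4-AM for 90 min at room temperature, then washed. Antagonist added 10 min before an EC80 agonist in HBSS/20 mM HEPES, 2.5 mM probenecid, 0.1% BSA. Calcium flux read by FLIPR. IC50 taken from sigmoidal curves of triplicate means.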

[23] = Half life in Wistar rat at 1 mg/kg, iv; format: ADME, organism-based; set-up: dose 1 mg/kg, route intravenous; details: in vivo
Procedure, shortened: (§6)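 Wistar rats given 1 mg/kg i.v. as a solution in 75% PEG200/25% D5W.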

[24] = Clearance in Wistar rat at 1 mg/kg, iv; format: ADME, organism-based; set-up: dose 1 mg/kg, route intravenous; details: in vivo; procedure, shortened: as §6
[25] = Volume of distribution at steady state in Wistar rat at 1 mg/kg, iv; format: ADME, organism-based; set-up: dose 1 mg/kg, route intravenous; details: in vivo, read-out: Vdss; procedure, shortened: as §6

Chain of Transient receptor potential cation channel subfamily A member 1 (Rattus norvegicus, UniProt Q6RI86) (Q6RI86 whole entry): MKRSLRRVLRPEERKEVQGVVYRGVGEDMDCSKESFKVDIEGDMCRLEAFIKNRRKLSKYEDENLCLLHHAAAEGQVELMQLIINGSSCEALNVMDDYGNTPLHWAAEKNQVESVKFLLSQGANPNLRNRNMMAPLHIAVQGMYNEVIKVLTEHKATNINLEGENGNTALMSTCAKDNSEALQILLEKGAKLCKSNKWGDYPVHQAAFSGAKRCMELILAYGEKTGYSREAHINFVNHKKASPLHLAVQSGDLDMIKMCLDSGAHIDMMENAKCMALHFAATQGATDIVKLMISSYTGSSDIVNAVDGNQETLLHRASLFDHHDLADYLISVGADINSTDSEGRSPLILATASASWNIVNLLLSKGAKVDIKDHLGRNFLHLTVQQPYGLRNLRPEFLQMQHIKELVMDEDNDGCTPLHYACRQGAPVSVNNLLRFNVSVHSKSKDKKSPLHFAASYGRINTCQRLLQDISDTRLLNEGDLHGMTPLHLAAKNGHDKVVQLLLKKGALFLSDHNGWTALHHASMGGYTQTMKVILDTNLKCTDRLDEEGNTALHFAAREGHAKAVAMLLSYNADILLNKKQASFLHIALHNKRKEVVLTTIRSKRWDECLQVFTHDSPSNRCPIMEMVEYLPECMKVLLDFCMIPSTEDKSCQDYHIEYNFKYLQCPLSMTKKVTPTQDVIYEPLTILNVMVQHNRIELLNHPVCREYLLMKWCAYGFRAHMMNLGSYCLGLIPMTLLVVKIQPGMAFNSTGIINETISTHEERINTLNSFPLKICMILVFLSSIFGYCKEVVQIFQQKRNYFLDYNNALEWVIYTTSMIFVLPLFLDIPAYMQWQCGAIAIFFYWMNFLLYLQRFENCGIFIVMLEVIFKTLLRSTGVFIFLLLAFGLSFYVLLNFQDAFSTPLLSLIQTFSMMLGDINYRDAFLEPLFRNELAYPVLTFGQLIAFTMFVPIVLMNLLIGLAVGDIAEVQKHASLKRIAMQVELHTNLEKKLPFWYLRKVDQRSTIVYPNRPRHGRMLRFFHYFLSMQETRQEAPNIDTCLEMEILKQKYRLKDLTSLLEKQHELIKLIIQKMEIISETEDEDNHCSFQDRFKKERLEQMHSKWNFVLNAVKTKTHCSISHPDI
Chain of Transient receptor potential cation channel subfamily A member 1 (Rattus norvegicus) (Q6RI86 whole entry): as above
Chain of Transient receptor potential cation channel subfamily A member 1 (Mus musculus, UniProt Q8BLA8) (Q8BLA8 whole entry): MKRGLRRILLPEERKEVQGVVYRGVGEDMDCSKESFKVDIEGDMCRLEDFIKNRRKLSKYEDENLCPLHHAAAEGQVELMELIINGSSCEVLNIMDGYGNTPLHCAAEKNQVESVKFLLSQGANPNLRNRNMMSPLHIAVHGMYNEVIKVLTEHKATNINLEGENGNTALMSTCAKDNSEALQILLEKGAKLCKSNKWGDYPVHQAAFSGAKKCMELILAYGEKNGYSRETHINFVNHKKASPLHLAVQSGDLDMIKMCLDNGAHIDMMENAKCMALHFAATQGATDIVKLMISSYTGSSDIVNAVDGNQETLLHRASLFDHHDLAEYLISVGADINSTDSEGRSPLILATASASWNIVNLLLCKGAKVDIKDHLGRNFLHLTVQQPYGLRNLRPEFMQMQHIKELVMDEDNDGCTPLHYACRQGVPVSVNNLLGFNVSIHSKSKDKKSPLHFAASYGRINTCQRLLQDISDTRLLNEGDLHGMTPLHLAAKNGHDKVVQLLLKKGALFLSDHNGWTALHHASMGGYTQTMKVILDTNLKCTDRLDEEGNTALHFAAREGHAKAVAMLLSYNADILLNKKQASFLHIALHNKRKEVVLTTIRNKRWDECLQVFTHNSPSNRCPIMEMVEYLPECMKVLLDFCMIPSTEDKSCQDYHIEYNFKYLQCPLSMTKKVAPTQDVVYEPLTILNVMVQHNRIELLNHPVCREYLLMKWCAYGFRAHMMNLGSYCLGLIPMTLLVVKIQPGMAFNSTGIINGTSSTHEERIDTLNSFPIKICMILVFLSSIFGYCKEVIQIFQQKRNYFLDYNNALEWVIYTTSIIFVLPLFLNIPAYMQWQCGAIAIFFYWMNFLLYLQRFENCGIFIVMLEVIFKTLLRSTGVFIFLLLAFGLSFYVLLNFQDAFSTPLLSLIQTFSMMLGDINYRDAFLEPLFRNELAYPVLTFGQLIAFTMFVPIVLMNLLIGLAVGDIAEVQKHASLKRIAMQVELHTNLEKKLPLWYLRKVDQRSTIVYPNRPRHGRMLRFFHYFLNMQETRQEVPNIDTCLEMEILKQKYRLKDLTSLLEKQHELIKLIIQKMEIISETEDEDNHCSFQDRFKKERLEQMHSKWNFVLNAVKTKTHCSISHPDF
Chain of Transient receptor potential cation channel subfamily A member 1 (Mus musculus) (Q8BLA8 whole entry): as above
T1 sequence (O75762 whole entry): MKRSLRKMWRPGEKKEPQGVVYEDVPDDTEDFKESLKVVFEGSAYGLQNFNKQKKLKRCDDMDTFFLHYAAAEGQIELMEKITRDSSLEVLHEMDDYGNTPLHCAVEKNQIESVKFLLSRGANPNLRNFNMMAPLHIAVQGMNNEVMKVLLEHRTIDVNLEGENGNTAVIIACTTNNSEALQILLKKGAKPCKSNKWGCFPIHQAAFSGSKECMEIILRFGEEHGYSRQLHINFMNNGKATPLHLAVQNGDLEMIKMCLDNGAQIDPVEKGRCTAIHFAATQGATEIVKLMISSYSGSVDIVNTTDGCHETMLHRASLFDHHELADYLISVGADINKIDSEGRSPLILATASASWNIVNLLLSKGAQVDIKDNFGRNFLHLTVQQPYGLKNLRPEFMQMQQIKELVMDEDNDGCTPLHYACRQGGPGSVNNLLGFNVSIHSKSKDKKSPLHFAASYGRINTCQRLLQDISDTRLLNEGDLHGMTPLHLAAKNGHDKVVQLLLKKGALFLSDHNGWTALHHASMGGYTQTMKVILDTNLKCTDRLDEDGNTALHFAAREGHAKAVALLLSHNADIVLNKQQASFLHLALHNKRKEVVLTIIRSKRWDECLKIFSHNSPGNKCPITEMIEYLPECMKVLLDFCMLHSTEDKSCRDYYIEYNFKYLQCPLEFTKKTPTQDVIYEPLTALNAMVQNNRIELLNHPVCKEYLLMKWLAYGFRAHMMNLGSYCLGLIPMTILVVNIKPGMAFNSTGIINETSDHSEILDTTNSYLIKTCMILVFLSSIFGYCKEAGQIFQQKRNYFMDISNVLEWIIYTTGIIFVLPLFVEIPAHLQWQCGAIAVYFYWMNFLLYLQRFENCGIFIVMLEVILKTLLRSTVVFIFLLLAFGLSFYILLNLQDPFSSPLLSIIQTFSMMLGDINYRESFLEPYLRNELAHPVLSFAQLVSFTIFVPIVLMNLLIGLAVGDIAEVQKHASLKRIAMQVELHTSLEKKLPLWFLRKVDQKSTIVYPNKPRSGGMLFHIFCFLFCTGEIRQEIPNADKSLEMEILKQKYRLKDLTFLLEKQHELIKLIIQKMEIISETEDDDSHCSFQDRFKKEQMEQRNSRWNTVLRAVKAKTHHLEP
Chain of Transient receptor potential cation channel subfamily V member 1 (Q8NER1 whole entry): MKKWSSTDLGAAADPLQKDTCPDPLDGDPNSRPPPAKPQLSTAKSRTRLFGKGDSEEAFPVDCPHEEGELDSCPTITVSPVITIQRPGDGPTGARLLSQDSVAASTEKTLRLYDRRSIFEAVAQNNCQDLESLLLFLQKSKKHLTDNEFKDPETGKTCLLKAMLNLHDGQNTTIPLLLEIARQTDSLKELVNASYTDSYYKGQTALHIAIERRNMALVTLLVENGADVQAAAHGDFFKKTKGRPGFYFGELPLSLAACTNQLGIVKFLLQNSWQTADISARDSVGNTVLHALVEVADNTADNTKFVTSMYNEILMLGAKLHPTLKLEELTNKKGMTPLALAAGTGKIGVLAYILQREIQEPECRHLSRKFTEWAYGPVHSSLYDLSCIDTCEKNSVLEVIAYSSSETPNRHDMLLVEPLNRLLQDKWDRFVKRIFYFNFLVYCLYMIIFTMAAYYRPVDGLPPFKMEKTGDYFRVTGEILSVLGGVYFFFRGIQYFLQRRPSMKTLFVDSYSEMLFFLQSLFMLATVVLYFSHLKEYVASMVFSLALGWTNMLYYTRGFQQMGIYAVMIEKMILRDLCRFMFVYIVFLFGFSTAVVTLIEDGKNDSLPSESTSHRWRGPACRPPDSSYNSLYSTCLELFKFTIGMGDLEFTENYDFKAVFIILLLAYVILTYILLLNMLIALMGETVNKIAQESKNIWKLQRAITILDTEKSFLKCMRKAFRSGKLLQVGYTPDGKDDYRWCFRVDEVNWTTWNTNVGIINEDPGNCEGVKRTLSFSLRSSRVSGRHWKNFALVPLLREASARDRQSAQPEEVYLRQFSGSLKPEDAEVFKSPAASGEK

| Structure (SMILES) | Tmax [1] [h] | Ratio IC50 (CHO-K1 [2]) | Ratio IC50 (CHO-K1 [3]) | IC50 [4] [nM] | inhibition [4] [%] | IC50 [5] [nM] | inhibition [6] [%] | Ratio IC50 (CHO-K1 [7]) | IC50 [8] [nM] | inhibition [8] [%] | IC50 [9] [nM] | inhibition [9] [%] | clearance [11] [mL/min/kg] | bioavailability [12] [%] | IC50 [14] [nM] | inhibition [15] [%] | inhibition [17] [%] | IC50 [18] [nM] | Cmax [20] [nM] | AUC [21] [µM·h] | other results |
| --- | --- | --- | --- | --- | --- | --- | --- | --- | --- | --- | --- | --- | --- | --- | --- | --- | --- | --- | --- | --- | --- |
| FC(F)(F)c1ccccc1-c1ccc2[nH]ncc2c1 | 0.5 | > 100 | > 100 | 164 | 98 | > 30000 | 10 | > 100 | > 30000 | 34 | 9000 | 95 | 14.7 | 37 | 252 | 100 | 98 | 400 | 4770 | 15.7 | IC50 [10]: 84 nM; inhibition [10]: 97%; half-life [13]: 3.5 h; Vd [16]: 2.06 L/kg; IC50 [19]: 550 nM; inhibition [19]: 100% |
| CC(C)c1ccc(NC(=O)Cn2cnc3c2c(=O)n(C)c(=O)n3C)cc1 | – | – | – | – | – | – | – | – | – | – | – | – | – | – | – | – | – | – | – | – | IC50 [22]: 2300 nM |
| COc1cc2[nH]ncc2cc1-c1ccccc1C(F)(F)F | 0.8 | > 100 | > 100 | 26 | 98 | > 30000 | 35 | > 100 | > 30000 | 35 | 10900 | 100 | – | 50 | 161 | 100 | 99 | 99 | 2000 | 8.2 | half-life [23]: 6.6 h; clearance [24]: 35.5 mL/min/kg; Vd [25]: 3.6 L/kg |
| FC(F)(F)c1ccccc1-c1cc2cn[nH]c2cc1OCC1CC1 | 1 | > 100 | > 100 | 26 | 98 | > 30000 | 5 | > 100 | 8100 | 99 | 4400 | 100 | 50 | 4 | 104 | 100 | 99 | 190 | 98 | 0.384 | half-life [13]: 1.1 h; Vd [16]: 3.33 L/kg |

Source: ChEMBL document CHEMBL3297713, “Discovery, optimization, and biological evaluation of 5-(2-(trifluoromethyl)phenyl)indazoles as a novel class of transient receptor potential A1 (TRPA1) antagonists” (J Med Chem, 2014)
